Sampled rows, rich in hits. Any-hit rate of the full collection: about 5.1%.
STAT3 inh-1: inhibitors of IL-6 induced STAT3 signaling; U3A cells, IL-6 STAT3-luciferase reporter, luminescence; host cell line lacks STAT1; inhibition, % at 5.5 µM; actives 0.89% (n = 190,000);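 active = inhibition above the mean inhibition across all screened compounds plus 3 SD, cut at about 44% in these data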
STAT3 activator: activators of IL-6 induced STAT3 signaling; U3A cells, IL-6 STAT3-luciferase reporter, luminescence; 100% = signal with IL-6 EC80 alone; activation (% of control), % at 5.6 µM; actives 0.91% (n = 190,000);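 active = activation above the screen-wide mean of compound activation plus 3 SD, cut at about 130% in these data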
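Assay system – human STAT1-deficient U3A cells with stable STAT3-luciferase reporter · Also added – IL-6 (33 ng/mL) · Schedule – compound 1 h, then IL-6 6 h at 37 °C · Technique – reporter luminescence signal · Evaluation – % activation versus median of IL-6-stimulated wells · Benchmarks – IL-6-only wells as 100% reference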
NF-kB expr up: raises NF-kB expression in human neuronal cells | NF-kB reporter expression; stronger effect = higher value | AID 1239 | actives 1.6% (n = 190,000) | fold change at 12.5 µM; in the data active = fold change above about 3.3
STAT1 act: STAT1 signaling activation; activation (% of control), % at 5.5 µM; actives 2.6% (n = 200,000); AID 932; NIH 3T3 STAT1-luciferase reporter, IFN-gamma, luminescence; 100% = IFN-gamma alone, no compound;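 active = activation above the screen-wide mean activation plus 3 SD, cut at about 130% in these data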
STAT1 blocker: reduces IFN-gamma driven STAT1 reporter signal | inhibition, % at 5.5 µM | NIH 3T3 STAT1-luciferase reporter, luminescence | actives 0.35% (n = 200,000);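 active = inhibition above a set limit, the mean inhibition across all tested compounds plus 3 SD, cut at about 34% in these data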
APP 5'UTR act: activates APP 5'UTR luciferase reporter; actives 1% (n = 190,000); activation, % at 2 µM; SH-SY5Y APP 5'UTR luciferase reporter, luminescence; zero percent = DMSO vehicle wells; AID 1276;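 active = activation above a set limit, based on mean plus 3 SD of controls, cut at about 140% in these data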
STAT3 inh-2: confirmation of STAT3 signaling inhibitors; shares compounds with STAT3 inh-1; U3A cells, IL-6 STAT3 luciferase reporter, luminescence; cell line lacks STAT1; inhibition, % at 5.7 µM; actives 45% (n = 1,200); AID 1265;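 active = inhibition above the hit cutoff computed for the primary STAT3 screen, cut at about 44% in these data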
NFkB inh 2: NF-kappaB inhibition in STAT3 inhibitor counter-screen | HEK293T NF-kB luciferase reporter, TNF-alpha induced | actives 36% (n = 1,200) | shares compounds with STAT3 inh-1 | AID 1308 | inhibition, % at 5.7 µM;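 active = inhibition above the mean of solvent-only control wells plus 3 SD, cutoff set per campaign, cut at about 13% in these data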
STAT1 inh 2: inhibits STAT1, counter-screen to STAT3 inhibitors; inhibition, % at 5.7 µM; actives 27% (n = 1,200); NIH 3T3 STAT1-luciferase reporter, IFN-gamma induced, luminescence; shares compounds with STAT3 inh-1;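 active = inhibition above the mean plus 3 SD of solvent-only control wells, limit set per screening run, cut at about 16% in these data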
Of the large screens only hits and unclear results are named; the others gave an inactive call (follow-up assays come after a bar, where shown).

Cc1nn(C)c(C(=O)NCc2ccc(Cl)cc2)c1Cl	STAT3 inh-1 55.9 | STAT3 inh-2 64.8 | NFkB inh 2 13.6 | STAT1 inh 2 20.4
Cc1cc(-n2c(C)cc(C(=O)CSc3ncnc4ccccc34)c2C)no1	STAT3 inh-1 75 | STAT3 inh-2 75 | NFkB inh 2 25 | STAT1 inh 2 23
CCN=c1scc(-c2ccc3c(c2)NC(=O)CO3)n1N=C1CCCC1	STAT3 inh-1 73 | STAT3 inh-2 64 | NFkB inh 2 14 | STAT1 inh 2 inactive
CCSc1ccc2cc(OC)ccc2[n+]1CC	none
Cc1cc2ncc(-c3ncc(C(F)(F)F)cc3Cl)cn2n1	STAT3 inh-1 64.5, APP 5'UTR act 138.2 | STAT3 inh-2 inactive | NFkB inh 2 inactive | STAT1 inh 2 inactive
CCOc1ccccc1OCCn1ncc2ccc(OC)c(OC)c2c1=O	none
Cc1cc(C(=O)COC(=O)c2n[nH]c3ccccc23)c(C)n1CC1CCCO1 (stereo not drawn)	STAT3 inh-1 64.4, APP 5'UTR act 168.0 | STAT3 inh-2 inactive | NFkB inh 2 inactive | STAT1 inh 2 inactive
COCc1c(C(=O)OC/C(O)=C(\C#N)c2nc3ccccc3[nH]2)oc2ccccc12	none
COc1cc(C(=O)OCCNC(=O)c2ccncc2)cc(OC)c1OC	none
COc1cccc(CNC(=O)CCC2CCCN(C(=O)c3ccc(OC)c(F)c3)C2)c1 (stereo not drawn)	none
Cc1ccc(-c2nnc(SCC(=O)N/N=C/c3ccc(C)s3)n2-c2ccccc2)cc1	none
COc1ccc(C(=O)N/C(=C/c2cccs2)c2nc3ccccc3[nH]2)cc1OC	none
O=C(c1cccn2c(=O)c3ccccc3nc12)N1CCN(c2ccccn2)CC1	STAT3 inh-1 51.4 | STAT3 inh-2 inactive | NFkB inh 2 inactive | STAT1 inh 2 inactive
O=C(N/N=C/c1ccc2c(c1)OCO2)c1ccccn1	STAT3 inh-1 55 | STAT3 inh-2 inactive | NFkB inh 2 inactive | STAT1 inh 2 inactive
CCOC(=O)N1CCC(NC(=O)C2CCN(c3nc(-c4ccc(OC)cc4)no3)CC2)CC1	STAT3 inh-1 49.9 | STAT3 inh-2 inactive | NFkB inh 2 inactive | STAT1 inh 2 inactive
CC(C)c1cc(C(N)=O)c(NC(=O)c2cccc(COc3ccc(Cl)cc3)c2)s1	STAT3 inh-1 62.6, STAT1 blocker 34.4 | STAT3 inh-2 inactive | NFkB inh 2 inactive | STAT1 inh 2 inactive
Cc1cc(NC(=O)c2cccc(COc3ccc(Br)cc3)c2)no1	STAT3 inh-1 49.2 | STAT3 inh-2 inactive | NFkB inh 2 40.7 | STAT1 inh 2 inactive
COc1ccc(N2CCN(C(CNC(=O)C(=O)NCc3cccs3)c3ccco3)CC2)cc1 (stereo not drawn)	none
O=C(/C=C/c1ccc(Cl)cc1Cl)c1nc2ccccc2[nH]1	none
O=C(COC(=O)c1cnc(Cl)c(Cl)c1)Nc1ccc(S(=O)(=O)N2CCCC2)cc1	none
Cc1ccsc1/C=C/C(=O)O	none
CCCCn1c2c(c(=N)c3c1CCC3)CCC2	STAT3 inh-1 53 | STAT3 inh-2 inactive | NFkB inh 2 inactive | STAT1 inh 2 22
CN(c1ccc(C(=O)Nc2ccc(S(=O)(=O)N3CCCC3)cc2)cc1)S(C)(=O)=O	STAT3 inh-1 58 | STAT3 inh-2 inactive | NFkB inh 2 inactive | STAT1 inh 2 inactive
COc1ccc(OC)c(NC(=O)c2nc3ccccc3s2)c1	none
CCCCCCn1c2c(c(=N)c3c1CCC3)CCC2	STAT3 inh-1 81 | STAT3 inh-2 82 | NFkB inh 2 35 | STAT1 inh 2 27
FC(F)(F)c1cccc(Cc2noc(CN3CCC(c4ccncc4)CC3)n2)c1	none
CCCCCCCCCn1c2c(c(=N)c3c1CCC3)CCC2	STAT3 inh-1 82 | STAT3 inh-2 85 | NFkB inh 2 59 | STAT1 inh 2 30
CC1CCCCC1NS(=O)(=O)c1ccc(S(=O)(=O)NCc2ccncc2)cc1 (stereo not drawn)	STAT3 inh-1 73 | STAT3 inh-2 48 | NFkB inh 2 inactive | STAT1 inh 2 inactive
O=C(Nc1nccs1)c1ccc(S(=O)(=O)NCc2cccs2)cc1	none

Screening data from PubChem.
